The values that follow come from ChEMBL document CHEMBL1155539, “Discovery of 4-[1-[([1-[4-(trifluoromethyl)benzyl]-1H-indol-7-yl]carbonyl)amino]cyclopropyl]benzoic acid (MF-766), a highly potent and selective EP4 antagonist for treating inflammatory pain” (Bioorg Med Chem Lett, 2010).

Experiment [1] has as its target T1, Prostaglandin E2 receptor EP1 subtype (Homo sapiens, UniProt P34995).
T1 sequence (P34995 whole entry): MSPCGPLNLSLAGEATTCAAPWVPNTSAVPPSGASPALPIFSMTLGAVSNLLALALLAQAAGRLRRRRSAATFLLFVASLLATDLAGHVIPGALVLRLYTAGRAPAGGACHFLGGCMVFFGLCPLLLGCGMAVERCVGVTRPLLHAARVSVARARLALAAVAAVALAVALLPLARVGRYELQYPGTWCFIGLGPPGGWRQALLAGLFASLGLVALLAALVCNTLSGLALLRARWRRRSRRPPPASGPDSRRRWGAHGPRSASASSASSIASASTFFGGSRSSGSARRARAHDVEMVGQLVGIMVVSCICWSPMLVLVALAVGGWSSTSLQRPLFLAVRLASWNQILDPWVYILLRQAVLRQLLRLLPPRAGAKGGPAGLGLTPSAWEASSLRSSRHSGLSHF
As to the kind of experiment: Displacement of [3H]PGE2 from human prostanoid EP1 receptor expressed in HEK293-EBNA cells after 60 mins by scintillation counting. It is filed as cell-based. Background: In a radioligand displacement assay an active substance lowers the binding of a labelled ligand.

In experiment [2] the target is T2, Prostaglandin E2 receptor EP4 subtype (Homo sapiens, UniProt P35408). As to the kind of experiment: Displacement of [3H]PGE2 from human prostanoid EP4 receptor expressed in HEK293-EBNA cells after 60 mins by scintillation counting. It is filed as cell-based.
T2 sequence (P35408 whole entry): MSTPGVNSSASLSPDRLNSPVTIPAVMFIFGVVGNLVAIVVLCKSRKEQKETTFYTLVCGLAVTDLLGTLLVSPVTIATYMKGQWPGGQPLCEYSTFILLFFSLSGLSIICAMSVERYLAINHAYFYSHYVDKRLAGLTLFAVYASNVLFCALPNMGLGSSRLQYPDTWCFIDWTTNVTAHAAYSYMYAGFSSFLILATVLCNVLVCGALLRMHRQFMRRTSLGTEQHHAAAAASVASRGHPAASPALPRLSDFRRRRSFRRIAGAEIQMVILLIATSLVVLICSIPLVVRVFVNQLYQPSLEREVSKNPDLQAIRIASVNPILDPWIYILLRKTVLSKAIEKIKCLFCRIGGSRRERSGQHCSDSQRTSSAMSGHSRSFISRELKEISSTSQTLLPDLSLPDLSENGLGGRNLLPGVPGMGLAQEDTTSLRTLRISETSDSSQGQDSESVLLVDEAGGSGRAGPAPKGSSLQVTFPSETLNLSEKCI
For experiment [3], the target named is T3, Prostaglandin E2 receptor EP3 subtype (Homo sapiens, UniProt P43115).
T3 sequence (P43115 whole entry): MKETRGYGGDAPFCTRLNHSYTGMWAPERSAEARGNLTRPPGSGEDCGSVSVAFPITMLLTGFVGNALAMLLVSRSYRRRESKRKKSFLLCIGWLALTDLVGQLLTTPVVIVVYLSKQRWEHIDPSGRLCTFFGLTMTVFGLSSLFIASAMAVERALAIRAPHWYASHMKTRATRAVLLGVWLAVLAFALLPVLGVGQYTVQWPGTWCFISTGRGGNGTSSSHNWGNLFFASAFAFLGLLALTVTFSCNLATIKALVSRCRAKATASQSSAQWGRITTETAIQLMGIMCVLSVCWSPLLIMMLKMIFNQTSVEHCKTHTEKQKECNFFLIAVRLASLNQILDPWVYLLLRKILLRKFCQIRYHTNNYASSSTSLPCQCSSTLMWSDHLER
As to the kind of experiment: Displacement of [3H]PGE2 from human prostanoid EP3 receptor expressed in HEK293-EBNA cells after 60 mins by scintillation counting. It is filed as cell-based.

The next experiment concerns the target T4, Thromboxane A2 receptor (Homo sapiens, UniProt P21731).
T4 sequence (P21731 whole entry): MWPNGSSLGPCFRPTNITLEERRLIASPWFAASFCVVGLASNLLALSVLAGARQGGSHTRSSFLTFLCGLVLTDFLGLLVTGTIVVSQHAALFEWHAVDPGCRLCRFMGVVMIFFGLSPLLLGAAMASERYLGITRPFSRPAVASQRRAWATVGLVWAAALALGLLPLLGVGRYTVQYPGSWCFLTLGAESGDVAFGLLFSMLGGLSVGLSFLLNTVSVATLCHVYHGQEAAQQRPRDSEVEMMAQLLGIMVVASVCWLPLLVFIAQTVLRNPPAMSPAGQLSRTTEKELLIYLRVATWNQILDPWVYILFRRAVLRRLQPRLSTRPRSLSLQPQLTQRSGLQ
As to the kind of experiment: Displacement of [3H]SQ-29548 from human prostanoid TP receptor expressed in HEK293-EBNA cells after 60 mins by scintillation counting. It is filed as cell-based.

Experiment [4] addresses T5, Prostaglandin D2 receptor (Homo sapiens, UniProt Q13258).
T5 sequence (Q13258 whole entry): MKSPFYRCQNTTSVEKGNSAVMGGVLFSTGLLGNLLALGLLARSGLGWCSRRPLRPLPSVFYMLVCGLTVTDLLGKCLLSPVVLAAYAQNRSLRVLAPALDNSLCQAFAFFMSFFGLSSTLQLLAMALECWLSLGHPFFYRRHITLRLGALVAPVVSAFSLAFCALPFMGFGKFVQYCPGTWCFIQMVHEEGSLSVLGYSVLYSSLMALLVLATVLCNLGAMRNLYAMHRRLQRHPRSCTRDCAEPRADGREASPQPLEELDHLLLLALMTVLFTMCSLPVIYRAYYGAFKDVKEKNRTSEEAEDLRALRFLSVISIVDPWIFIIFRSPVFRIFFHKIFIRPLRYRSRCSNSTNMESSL
As to the kind of experiment: Displacement of [3H]PGD2 from human Prostanoid DP1 receptor expressed in HEK293-EBNA cells after 60 mins by scintillation counting. It is filed as cell-based.

Experiment [5] concerns the target T2, Prostaglandin E2 receptor EP4 subtype. As to the kind of experiment: Antagonist activity at human prostanoid EP4 receptor expressed in HEK293 cells assessed as inhibition of PGE2-induced cAMP accumulation by scintillation proximity assay. It is filed as functional, cell-based. The method, boiled down:
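Read-out was inhibition of PGE2-induced cAMP accumulation at EP4. Values are means from at least two independent experiments.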
In general terms: Cyclic AMP is a second messenger, typically raised through Gs and lowered through Gi signalling.

Experiment [6] concerns the target T6, Prostaglandin D2 receptor 2 (Homo sapiens, UniProt Q9Y5Y4).
T6 sequence (Q9Y5Y4 whole entry): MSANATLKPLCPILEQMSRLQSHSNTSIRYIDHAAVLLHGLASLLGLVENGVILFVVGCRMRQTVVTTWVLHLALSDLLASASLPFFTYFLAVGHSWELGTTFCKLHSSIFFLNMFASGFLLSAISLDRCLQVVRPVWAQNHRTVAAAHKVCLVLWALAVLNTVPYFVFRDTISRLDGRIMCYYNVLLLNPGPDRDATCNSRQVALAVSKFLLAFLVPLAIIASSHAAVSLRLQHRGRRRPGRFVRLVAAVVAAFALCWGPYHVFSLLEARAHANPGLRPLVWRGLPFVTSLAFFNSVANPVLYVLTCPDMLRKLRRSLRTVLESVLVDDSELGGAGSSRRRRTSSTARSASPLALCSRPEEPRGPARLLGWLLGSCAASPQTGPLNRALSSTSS
As to the kind of experiment: Displacement of [3H]PGD2 from human Prostanoid DP2 receptor expressed in HEK293-EBNA cells after 60 mins by scintillation counting. It is filed as cell-based.

The target in experiment [7] is Prostaglandin E2 receptor EP2 subtype (Homo sapiens, UniProt P43116). As to the kind of experiment: Displacement of [3H]PGE2 from human prostanoid EP2 receptor expressed in HEK293-EBNA cells after 60 mins by scintillation counting. It is filed as cell-based.
Chain of Prostaglandin E2 receptor EP2 subtype (P43116 whole entry): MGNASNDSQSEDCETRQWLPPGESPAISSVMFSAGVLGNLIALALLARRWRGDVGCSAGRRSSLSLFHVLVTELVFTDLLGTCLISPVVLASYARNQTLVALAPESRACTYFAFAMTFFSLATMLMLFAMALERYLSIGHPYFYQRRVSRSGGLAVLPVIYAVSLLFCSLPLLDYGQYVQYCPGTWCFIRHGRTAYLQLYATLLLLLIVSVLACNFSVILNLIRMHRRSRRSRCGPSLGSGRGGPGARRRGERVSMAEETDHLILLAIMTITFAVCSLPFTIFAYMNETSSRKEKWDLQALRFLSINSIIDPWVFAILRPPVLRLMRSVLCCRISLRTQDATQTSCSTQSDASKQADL
Experiment [8] has as its target Prostaglandin F2-alpha receptor (Homo sapiens, UniProt P43088). As to the kind of experiment: Displacement of [3H]PGF2alpha from human prostanoid FP receptor expressed in HEK293-EBNA cells after 60 mins by scintillation counting. It is filed as cell-based.
In a further experiment the target is Prostacyclin receptor (Homo sapiens, UniProt P43119). As to the kind of experiment: Displacement of [3H]iloprost from human prostanoid IP receptor expressed in HEK293-EBNA cells after 60 mins by scintillation counting. It is filed as cell-based.
Chain of Prostacyclin receptor (P43119 whole entry): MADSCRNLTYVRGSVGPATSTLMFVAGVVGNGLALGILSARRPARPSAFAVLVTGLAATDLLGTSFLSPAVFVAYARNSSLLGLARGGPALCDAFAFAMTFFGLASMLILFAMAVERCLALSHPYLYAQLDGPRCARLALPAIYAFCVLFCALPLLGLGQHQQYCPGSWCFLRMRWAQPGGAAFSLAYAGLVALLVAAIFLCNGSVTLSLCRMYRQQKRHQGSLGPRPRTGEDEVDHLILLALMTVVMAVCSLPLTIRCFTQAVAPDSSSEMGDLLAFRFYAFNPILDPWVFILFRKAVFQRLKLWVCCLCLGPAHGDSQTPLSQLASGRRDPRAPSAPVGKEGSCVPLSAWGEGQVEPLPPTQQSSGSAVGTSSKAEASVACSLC
For the next experiment, the system named is Rattus norvegicus. As to the kind of experiment: Antiinflammatory activity in rat assessed as inhibition of complete Freund's adjuvant-induced paw swelling administered daily once 9 days after adjuvant challenge measured on day 18. It is filed as functional. The method, boiled down:
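Rat adjuvant-induced arthritis model with daily dosing in mg/kg/day. Dose groups were 0, 0.001, 0.01, 0.1 and 1 mg/kg, plus a non-AIA control group. Primary and secondary paw swelling were scored as % inhibition relative to vehicle-treated arthritic rats, and ED50 was estimated from the dose–response.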

In general, Ki refers to a dissociation constant, usually derived from enzyme kinetics or from competition with a known ligand. In general, IC50 refers to the concentration that inhibits the measured activity by half. A word on the ED50: it is the dose that gives a 50% effect, or the effect in half of the subjects.

Chain of Prostaglandin F2-alpha receptor (P43088 whole entry): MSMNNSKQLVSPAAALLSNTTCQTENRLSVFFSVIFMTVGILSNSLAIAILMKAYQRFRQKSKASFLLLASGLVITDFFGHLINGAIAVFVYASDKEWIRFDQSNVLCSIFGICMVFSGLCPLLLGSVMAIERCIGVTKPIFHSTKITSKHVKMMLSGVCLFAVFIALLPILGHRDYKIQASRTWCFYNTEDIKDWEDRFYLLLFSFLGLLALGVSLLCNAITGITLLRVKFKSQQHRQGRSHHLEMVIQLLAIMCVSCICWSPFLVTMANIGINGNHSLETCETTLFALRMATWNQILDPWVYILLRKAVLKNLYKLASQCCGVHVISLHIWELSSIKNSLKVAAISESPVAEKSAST

In the case of `C[C@H](NC(=O)c1cc(Cl)cc2ccn(Cc3ccc(C(F)(F)F)cc3)c12)c1ccc(C(=O)O)cc1`, the Ki is not below 100 nM in [1]; 0.44 nM in experiment [2]; not below 100 nM in [3]; not below 100 nM at Thromboxane A2 receptor; 209 nM in experiment [4]; not below 100 nM in experiment [6]. The Ki (in experiment [7]; in experiment [8]; at Prostacyclin receptor) was not below 100 nM throughout. Besides, the IC50 in experiment [5] was 1.12 nM.

In the case of `C[C@H](NC(=O)c1cccc2c(Cl)cn(Cc3cccc(Cl)c3)c12)c1ccc(C(=O)O)cc1`, the inhibitory constant (Ki) in experiment [1] was not below 930 nM; in experiment [2], 20.1 nM; in [3], not below 930 nM; at Thromboxane A2 receptor, not below 930 nM; in experiment [4] it was 14 nM; in [6], not below 930 nM. Moreover, the Ki (in [7]; in [8]; at Prostacyclin receptor) was not below 930 nM in each case.

As to `Cc1cn(Cc2cccc(Cl)c2)c2c(C(=O)N[C@@H](C)c3ccc(C(=O)O)cc3)cccc12`, the figures for the Ki in experiment [2] and in experiment [4] were 39.5 nM and 1200 nM, respectively.

In the case of `Cc1cc2cccc(C(=O)N[C@@H](C)c3ccc(C(=O)O)cc3)c2n1Cc1cccc(Cl)c1`, the Ki was 56 nM in experiment [2] and 450 nM in experiment [4].

`C[C@H](NC(=O)c1cccc2ccn(Cc3cccc(C(F)(F)F)c3)c12)c1ccc(C(=O)O)cc1`: the Ki in experiment [1] is not below 785 nM; in experiment [2], 4.8 nM; in [3], not below 785 nM; at Thromboxane A2 receptor, not below 785 nM; in [4] it was 885 nM; in [6], not below 785 nM. Moreover, the Ki (in experiment [7]; in experiment [8]; on Prostacyclin receptor) was not below 785 nM in each case. Further, the IC50 in [5] turned out to be 11.8 nM.

Consider `C[C@H](NC(=O)c1cccc2ccn(Cc3cc(Cl)cc(OC(F)(F)F)c3)c12)c1ccc(C(=O)O)cc1`, for which the Ki in experiment [1] was not below 260 nM; in [2], 0.38 nM; in experiment [3], not below 260 nM; on Thromboxane A2 receptor it was not below 260 nM; in experiment [4], 49 nM; in experiment [6], not below 260 nM. Further, the Ki (in [7]; in experiment [8]; on Prostacyclin receptor) was not below 260 nM each time. In addition, the IC50 in [5] came to 1.4 nM.

For the molecule `C[C@H](NC(=O)c1cccc2ccn(Cc3ccc(C(F)(F)F)cc3)c12)c1ccc(C(=O)O)cc1`, the Ki in experiment [1] was not below 580 nM; in experiment [2], 0.62 nM; in experiment [3] it was not below 580 nM; on Thromboxane A2 receptor, not below 580 nM; in [4] it was 1390 nM; in experiment [6], not below 580 nM. Moreover, the Ki (in [7]; in [8]; on Prostacyclin receptor) was not below 580 nM throughout. The IC50 in experiment [5] came out at 2.7 nM.

On to `C[C@H](NC(=O)c1cc(Cl)cc2ccn(Cc3cccc(Cl)c3)c12)c1ccc(C(=O)O)cc1`, for which the Ki was not below 110 nM in experiment [1]; 0.81 nM in experiment [2]; not below 110 nM in experiment [3]; not below 110 nM at Thromboxane A2 receptor; 63 nM in experiment [4]; not below 110 nM in experiment [6]. The Ki (in experiment [7]; in experiment [8]; at Prostacyclin receptor) was not below 110 nM in each case. For the same molecule, in experiment [5], the IC50 turned out to be 1.5 nM.

Take `C[C@H](NC(=O)c1cc(F)cc2ccn(Cc3cccc(Cl)c3)c12)c1ccc(C(=O)O)cc1`: the Ki in experiment [1] was not below 504 nM; in [2], 2.4 nM; in experiment [3] it was not below 504 nM; at Thromboxane A2 receptor, not below 504 nM; in [4], 404 nM; in [6] it was not below 504 nM. For the same molecule, the Ki (in experiment [7]; in experiment [8]; at Prostacyclin receptor) was not below 504 nM in each case. Moreover, the IC50 in experiment [5] was determined as 3.3 nM.

For the molecule `C[C@H](NC(=O)c1cccc2ccn(Cc3cccc(Cl)c3)c12)c1ccc(C(=O)O)cc1`, the Ki in [1] was not below 2500 nM; in experiment [2], 2.7 nM; in [3], not below 2500 nM; on Thromboxane A2 receptor, not below 2500 nM; in experiment [4] it was 16 nM; in experiment [6], not below 2500 nM. In addition, the Ki (in [7]; in experiment [8]; at Prostacyclin receptor) was not below 2500 nM in each case. The IC50 in experiment [5] is 5.9 nM.

Regarding `O=C(O)c1ccc(C2(NC(=O)c3cc(Cl)cc4ccn(Cc5ccc(C(F)(F)F)cc5)c34)CC2)cc1`, the Ki was not below 1290 nM in experiment [1]; 0.31 nM in experiment [2]; not below 1290 nM in experiment [3]; not below 1290 nM at Thromboxane A2 receptor; 561 nM in experiment [4]; not below 1290 nM in experiment [6]. In addition, the Ki (in experiment [7]; in experiment [8]; on Prostacyclin receptor) was not below 1290 nM in each case. Also, in [5], the IC50 worked out at 1.26 nM.

As for `C[C@H](NC(=O)c1cc(Cl)ccc1Oc1ccc(F)cc1)c1ccc(C(=O)O)cc1`, in the experiment with Rattus norvegicus, the ED80 amounted to 11.5 mg/kg.

Turning to `CS(=O)(=O)c1ccc(C2=C(c3ccccc3)C(=O)OC2)cc1` [ROFECOXIB], in the experiment with Rattus norvegicus, the ED50 was found to be 0.7 mg/kg/day.
